CHRM4 PAM: CHRM4 positive allosteric modulation; activation, % at 3 µM; P08173; 360,000 tested, 0.4% active; AID 624126; CHO-K1 hM4/Gqi5, Fluo-8 calcium fluorescence, ACh EC20; 0% = ACh EC20, 100% = maximal ACh;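 active = activation above its plate's cutoff, the mean activation of sample wells plus 3 SD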
OXTR potentiator: potentiators of human oxytocin receptor; P30559; CHO-OTR cells, Fluo-8 calcium fluorescence, potentiator mode; 0% = oxytocin EC15, 100% = EC100; activation, % at 3 µM; 320,000 tested, 0.061% active; AID 2445;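 active = activation above that plate's cutoff, the mean activation of tested compounds plus 3 SD, cut at about 6.6% in these data, passing the limit was not always enough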;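 note: 100% uses oxytocin at 75 nM as the full agonist control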
Target sequence (P30559 whole entry, looked up): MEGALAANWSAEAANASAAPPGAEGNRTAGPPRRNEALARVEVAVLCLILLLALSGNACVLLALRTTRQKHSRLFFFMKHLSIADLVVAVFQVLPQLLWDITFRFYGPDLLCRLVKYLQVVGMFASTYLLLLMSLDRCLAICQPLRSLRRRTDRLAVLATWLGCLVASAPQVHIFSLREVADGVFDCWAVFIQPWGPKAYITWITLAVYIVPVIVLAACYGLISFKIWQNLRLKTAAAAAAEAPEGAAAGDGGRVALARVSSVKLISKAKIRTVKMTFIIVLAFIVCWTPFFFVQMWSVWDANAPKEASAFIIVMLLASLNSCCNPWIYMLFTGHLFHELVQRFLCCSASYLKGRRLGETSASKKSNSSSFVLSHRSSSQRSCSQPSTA
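Material: CHO-OTR cells, human receptor; compound dosing: single dose, 3.0 µM nominal final compound concentration; schedule: 6 min compound pre-incubation at room temperature, 100 s kinetic read; measured by: kinetic Fluo-8 calcium fluorescence; read-out basis: % activation vs EC15 and EC100 oxytocin; controls: EC15 oxytocin alone as 0%, 75 nM oxytocin as 100%; replicates: singlicate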
M4 antag: antagonists of human muscarinic M4 receptor (CHRM4); 360,000 tested, 0.73% active; P08173; CHO-hM4 cells, ACh EC80, Fluo-8 calcium fluorescence; AID 624125; inhibition, % at 3 µM;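 active = inhibition above its plate's cutoff, the mean inhibition of sample wells plus 3 SD, cut at about 27% in these data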;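 note: 0% = acetylcholine EC80 with DMSO and 100% = DMSO without agonist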
V1R ag counter: counter-screen for oxytocin receptor agonists: human V1a receptor agonists | CHO-V1R cells, Fluo-8 calcium fluorescence, agonist mode; 0% DMSO, 100% 3 nM vasopressin | activation, % at 3 µM | 320,000 tested, 0.25% active | AID 2797;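 active = activation above the mean activation of all tested compounds plus 3 SD, per screening run, cut at about 20% in these data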;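 note: signal is peak over basal fluorescence ratio across a 100 second FLIPR read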
OXTR ag: agonists of human oxytocin receptor; CHO-OTR cells, Fluo-8 calcium fluorescence; normalized: DMSO 0%, oxytocin 100%; activation, % at 3 µM; 320,000 tested, 0.32% active; AID 2435;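 active = activation above the mean of all tested compounds plus 3 SD, cutoff set per screening run, cut at about 20% in these data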;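 note: peak over basal fluorescence ratio from a 100 s FLIPR kinetic read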
CHRM4 agonist: CHRM4 agonism in calcium assay. AID 624127. activation, % at 3 µM. CHO-K1 hM4/Gqi5, Fluo-8 calcium fluorescence; vehicle 0%, full acetylcholine response 100%. 360,000 tested, 0.14% active;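 active = activation above the run mean over all test wells plus 3 SD, cut at about 32% in these data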;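 note: peak over basal fluorescence ratio per well then scaled between controls; 0% = DMSO wells and 100% = acetylcholine at EC100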
An asterisk follows results filed as active; . = no result given. Most compounds without a hit are left out; they make up all but 1.5% or so of the library.

SMILES | CHRM4 PAM | OXTR potentiator | M4 antag | V1R ag counter | OXTR ag | CHRM4 agonist
O=C(c1cccc(Br)c1)N1CCN(c2ccc(N3CCOCC3)nn2)CC1 | -5.9 | 2.1 | 16.6 | 2.1 | 0.3 | -0.1
O=C(O/C(=C/c1ccccc1)C(F)(F)F)c1ccccc1 | 2.1 | . | -0.7 | . | . | 0.2
COC(=O)c1ccc(C(=O)NC2CCSc3ccccc32)cc1 (stereo unspecified) | -2.3 | -3.4 | 5.8 | -0.7 | -1.8 | 1.0
CCC1CCCCN1CC(=O)c1c(C)[nH]c2ccc(OC)cc12 (stereo unspecified) | -2.9 | -6.8 | -4.6 | -0.2 | -1.3 | 0.2
COc1cc(C(=O)NNC(=O)COc2ccc(C)cc2)ccc1OCC(=O)N1CCOCC1 | 22.7* | -3.6 | -7.9 | 0.1 | -0.7 | 1.1
O=C(NCCC1=CCCCC1)C(=O)NCc1ccncc1 | 21.4* | -2.5 | -12.0 | 2.2 | 0.2 | 1.7
CCC(C)N(CC(=O)Nc1cccc(C)c1C)C(=O)CCl (stereo unspecified) | 8.7 | -4.7 | 8.5 | -0.2 | 1.1 | 1.1
FC(F)(F)c1cc(CCN2CCNC[C@@H]2CC2CCCCC2)cc(C(F)(F)F)c1 | -8.1 | 8.2 | 29.1* | 11.7 | 10.1 | 0.0
O=C(NCC1CCN(Cc2ccccc2F)CC1)C1CCCN(c2ncnc3c2nc2n3CCCCC2)C1 (stereo unspecified) | -21.4 | -4.3 | 52.1* | 1.0 | -1.2 | -0.6
COc1cc(/C=C2\S/C(=N/S(=O)(=O)Cc3ccccc3)NC2=O)c([N+](=O)[O-])cc1OC | -1.6 | 2.9 | 0.4 | 1.6 | 1.6 | 0.0
CCOC(=O)c1sc2nc(C)nc(NCc3cccnc3)c2c1C | -2.6 | -0.2 | 7.1 | 0.3 | -0.8 | 0.8
COc1cc(C(O)c2nc3ccccc3n2C(C)C)cc(OC)c1OC (stereo unspecified) | -7.3 | -1.3 | 1.9 | -0.3 | 0.9 | 0.6
O=C(CC(c1ccco1)C1CCCCC1=O)c1ccccc1 (stereo unspecified) | 2.3 | 4.7 | 2.5 | -1.5 | -2.1 | -1.6
CC(C)Oc1ccc(C(=O)NC2CCCCC2)cc1 | 7.9 | -5.4 | -9.7 | -1.1 | -2.0 | 0.2
COc1ccc(-c2csc3ncnc(N4CCN(c5ccccc5OC)CC4)c23)cc1 | -16.5 | -7.6 | 7.1 | 1.8 | -2.2 | 12.5
CCN(CCCNC(=O)CC(C(=O)N1CCc2ccccc21)n1ccnc1)c1cccc(C)c1 (stereo unspecified) | 3.4 | -2.1 | 0.2 | -1.2 | -1.4 | -2.2
O=C(COC(=O)COc1ccc2c(c1)CCC2)Nc1ccccc1C(F)(F)F | 16.4 | -11.1 | -13.4 | 11.4 | 12.0 | 4.0
CC(C)Oc1ccc(/C(O)=C2/C(=O)C(=O)N(Cc3cccnc3)C2c2ccco2)cc1 (stereo unspecified) | 18.8* | -14.0 | 5.1 | -0.1 | -0.5 | 0.8
CC(Oc1ccc(Cl)cc1)C(=O)Nc1ccc(S(=O)(=O)N2CCOCC2)cc1 (stereo unspecified) | -10.9 | -15.5 | 7.1 | 27.6* | 30.4* | 52.9*
COC(=O)C1=C(C)NC(C)=C(C(=O)OCCN(C)Cc2ccccc2)C1c1cccc([N+](=O)[O-])c1 (stereo unspecified) | -17.8 | -8.7 | 34.9* | -0.6 | -1.4 | 16.7
OC1(c2cccs2)CN(c2ccc(Cl)cc2)C2=[N+]1CCCC2 (stereo unspecified) | -23.7 | -11.8 | 30.0* | 0.3 | -0.8 | 1.2
Cc1ccc(CN2C3CCCC2CC(NC(=O)c2ccc(F)cc2)C3)cc1 (stereo unspecified) | -10.4 | -0.8 | 13.3 | 0.0 | 1.4 | 0.6
O=c1cc(COc2ccccc2[N+](=O)[O-])nc2sccn12 | . | -4.8 | . | -0.1 | 0.6 | .
O=C(c1noc2c1CCCC2)N1CCN(c2ccc(F)cc2)CC1 | 3.1 | -5.8 | 29.1* | 1.1 | 1.0 | 3.1
CC1CCCCN1C(=O)CSc1nc(N)nc(N)n1 (stereo unspecified) | 26.0* | 4.3 | -6.1 | 1.4 | 0.3 | 1.1
O=C1CSC(=Nc2cccc(C(=O)O)c2)N1 | 14.7* | -2.7 | -4.1 | -0.2 | 0.5 | 1.1
CN(CCN1CCOCC1)C(=O)CC1C(=O)NCCN1Cc1ccccc1C(F)(F)F (stereo unspecified) | 19.4* | -7.3 | -13.5 | 0.4 | -0.3 | 0.7
CCNC(=O)CC1C(=O)N(c2ccccc2)C(=O)N1CCc1ccc(OC)cc1 (stereo unspecified) | -0.1 | -2.6 | 7.8 | 0.4 | -0.1 | 0.8
Cc1cc(C)nc(NS(=O)(=O)c2ccc(NC(=O)C(C)C)cc2)n1 | -12.2 | -6.2 | 61.9* | 1.7 | -0.2 | -2.6

From PubChem BioAssay
